Measured values reported in ChEMBL document CHEMBL1629614, “Inhibition of methionyl-tRNA synthetase by REP8839 and effects of resistance mutations on enzyme activity” (Antimicrob Agents Chemother, 2009).
Positions count from the first letter of the chain named. Names and notes keep the numbering of the source.

Tests used:
[1] = compound: C=C(F)c1sc(CNCCCNc2cc(=O)c3ccccc3[nH]2)c(C)c1Br; experiment: Activity of Thermus thermophilus HB8 MetRS by ATP:PPi exchange assay in presence of ATP
[2] = compound: C=C(F)c1sc(CNCCCNc2cc(=O)c3ccccc3[nH]2)c(C)c1Br; experiment: Activity of Thermus thermophilus HB8 MetRS by ATP:PPi exchange assay in presence of methionine
[3] = compound: C=C(F)c1sc(CNCCCNc2cc(=O)c3ccccc3[nH]2)c(C)c1Br; experiment: Activity of Staphylococcus aureus MetRS L213W mutant by ATP:PPi exchange assay in presence of ATP
Procedure, shortened: (§1)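 Purified S. aureus MetRS (wild type or mutant; E. coli-expressed, ammonium sulfate cut, anion exchange) at 30 nM. ATP:PPi exchange at 30°C in 100 mM Tris-HCl pH 8.0, 5–10 mM Mg acetate, 80 mM KCl, 2.5 mM DTT, [32P]PPi plus cold PPi equal to ATP. Quenched with EDTA over 1–10 min, PEI-cellulose TLC, phosphorimager. Initial velocities versus varied ATP or methionine fit to Michaelis-Menten.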

[4] = compound: C=C(F)c1sc(CNCCCNc2cc(=O)c3ccccc3[nH]2)c(C)c1Br; experiment: Ratio of Kcat to Km for Staphylococcus aureus MetRS L213W mutant in presence of ATP
Procedure, shortened: (§2)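 Purified recombinant S. aureus MetRS (30 nM) was assayed by ATP:PPi exchange at 30°C in Tris pH 8.0 with Mg acetate, KCl and DTT. [32P]PPi was matched to ATP, and ATP or methionine was varied. Time points from 1 to 10 min were quenched with EDTA, separated by PEI-cellulose TLC and read by phosphorimager. Initial rates were fitted to Michaelis-Menten.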

[5] = compound: C=C(F)c1sc(CNCCCNc2cc(=O)c3ccccc3[nH]2)c(C)c1Br; experiment: Activity of Staphylococcus aureus MetRS L213W mutant by ATP:PPi exchange assay in presence of methionine; procedure, shortened: as §1
[6] = compound: C=C(F)c1sc(CNCCCNc2cc(=O)c3ccccc3[nH]2)c(C)c1Br; experiment: Ratio of Kcat to Km for Staphylococcus aureus MetRS L213W mutant in presence of tRNA
Procedure, shortened: (§3)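 Purified recombinant S. aureus MetRS was assayed by tRNA aminoacylation at 30°C for 1 to 7.5 min to obtain initial rates. Buffer was Tris pH 8.0 with Mg acetate, 2.5 mM ATP, KCl, DTT, BSA, [3H]methionine and crude E. coli tRNA. Reactions were EDTA-stopped, and charged tRNA was read by scintillation proximity with polylysine beads at pH 2.0.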

[7] = compound: C=C(F)c1sc(CNCCCNc2cc(=O)c3ccccc3[nH]2)c(C)c1Br; experiment: Ratio of Kcat to Km for Staphylococcus aureus MetRS L213W mutant in presence of methionine; procedure, shortened: as §2
[8] = compound: C=C(F)c1sc(CNCCCNc2cc(=O)c3ccccc3[nH]2)c(C)c1Br; experiment: Activity of streptococcus aureus MetRS L213W mutant by scintillation proximity assay in presence of tRNA; conditions: Staphylococcus aureus
[9] = compound: C=C(F)c1sc(CNCCCNc2cc(=O)c3ccccc3[nH]2)c(C)c1Br; experiment: Ratio of Kcat to Km for Staphylococcus aureus MetRS I57N V242F mutant in presence of methionine; procedure, shortened: as §2
[10] = compound: C=C(F)c1sc(CNCCCNc2cc(=O)c3ccccc3[nH]2)c(C)c1Br; experiment: Activity of streptococcus aureus MetRS I57N, V242F mutant by scintillation proximity assay in presence of tRNA; conditions: Staphylococcus aureus
[11] = compound: C=C(F)c1sc(CNCCCNc2cc(=O)c3ccccc3[nH]2)c(C)c1Br; experiment: Activity of Staphylococcus aureus MetRS I57N, V242F mutant by ATP:PPi exchange assay in presence of ATP; procedure, shortened: as §1
[12] = compound: C=C(F)c1sc(CNCCCNc2cc(=O)c3ccccc3[nH]2)c(C)c1Br; experiment: Ratio of Kcat to Km for Staphylococcus aureus MetRS I57N V242F mutant in presence of ATP; procedure, shortened: as §2
[13] = compound: C=C(F)c1sc(CNCCCNc2cc(=O)c3ccccc3[nH]2)c(C)c1Br; experiment: Ratio of Kcat to Km for Staphylococcus aureus MetRS I57N V242F mutant in presence of tRNA; procedure, shortened: as §3
[14] = compound: C=C(F)c1sc(CNCCCNc2cc(=O)c3ccccc3[nH]2)c(C)c1Br; experiment: Activity of Staphylococcus aureus MetRS I57N, V242F mutant by ATP:PPi exchange assay in presence of methionine; procedure, shortened: as §1
[15] = compound: C=C(F)c1sc(CNCCCNc2cc(=O)c3ccccc3[nH]2)c(C)c1Br; experiment: Activity of Staphylococcus aureus MetRS V108M mutant by ATP:PPi exchange assay in presence of ATP; procedure, shortened: as §1
[16] = compound: C=C(F)c1sc(CNCCCNc2cc(=O)c3ccccc3[nH]2)c(C)c1Br; experiment: Ratio of Kcat to Km for Staphylococcus aureus MetRS V108M mutant in presence of tRNA; procedure, shortened: as §3
[17] = compound: C=C(F)c1sc(CNCCCNc2cc(=O)c3ccccc3[nH]2)c(C)c1Br; experiment: Ratio of Kcat to Km for Staphylococcus aureus MetRS V108M mutant in presence of ATP; procedure, shortened: as §2
[18] = compound: C=C(F)c1sc(CNCCCNc2cc(=O)c3ccccc3[nH]2)c(C)c1Br; experiment: Activity of streptococcus aureus MetRS V108M mutant by scintillation proximity assay in presence of tRNA; conditions: Staphylococcus aureus
[19] = compound: C=C(F)c1sc(CNCCCNc2cc(=O)c3ccccc3[nH]2)c(C)c1Br; experiment: Activity of Staphylococcus aureus MetRS V108M mutant by ATP:PPi exchange assay in presence of methionine; procedure, shortened: as §1
[20] = compound: C=C(F)c1sc(CNCCCNc2cc(=O)c3ccccc3[nH]2)c(C)c1Br; experiment: Ratio of Kcat to Km for Staphylococcus aureus MetRS V108M mutant in presence of methionine; procedure, shortened: as §2

B1: Methionine--tRNA ligase (Thermus thermophilus (strain HB8 / ATCC 27634 / DSM 579)), P23395 (protein)
chain: MEKVFYVTTPIYYVNAEPHLGHAYTTVVADFLARWHRLDGYRTFFLTGTDEHGETVYRAAQAAGEDPKAFVDRVSGRFKRAWDLLGIAYDDFIRTTEERHKKVVQLVLKKVYEAGDIYYGEYEGLYCVSCERFYTEKELVEGLCPIHGRPVERRKEGNYFFRMEKYRPWLQEYIQENPDLIRPEGYRNEVLAMLAEPIGDLSISRPKSRVPWGIPLPWDENHVTYVWFDALLNYVSALDYPEGEAYRTFWPHAWHLIGKDILKPHAVFWPTMLKAAGIPMYRHLNVGGFLLGPDGRKMSKTLGNVVDPFALLEKYGRDALRYYLLREIPYGQDTPVSEEALRTRYEADLADDLGNLVQRTRAMLFRFAEGRIPEPVAGEELAEGTGLAGRLRPLVRELKFHVALEEAMAYVKALNRYINEKKPWELFKKEPEEARAVLYRVVEGLRIASILLTPAMPDKMAELRRALGLKEEVRLEEAERWGLAEPRPIPEEAPVLFPKKEAKVEAKPKEEAWIGIEDFAKVELRVAEVLAAEKHPNADRLLVLRLSLGNEERTVVSGIAKWYRPEELVGKKVVLVANLKPAKLRGIESQGMILAAQEGEALALVTVEGEVPPGAVVK
With B1 as the protein, how does the Km [1] read?
The Km was 180 µM.

And the Km [2]?
Its Km is 18 µM.

B2: Methionine--tRNA ligase (Staphylococcus aureus subsp. aureus MW2), Q8NY00 L213W (protein)
chain: MAKETFYITTPIYYPSGNLHIGHAYSTVAGDVIARYKRMQGYDVRYLTGTDEHGQKIQEKAQKAGKTEIEYLDEMIAGIKQLWAKLEISNDDFIRTTEERHKHVVEQVFERLLKQGDIYLGEYEGWYSVPDETYYTESQLVDPQYENGKIIGGKSPDSGHEVELVKEESYFFNISKYTDRLLEFYDQNPDFIQPPSRKNEMINNFIKPGLADWAVSRTSFNWGVHVPSNPKHVVYVWIDALVNYISALGYLSDDESLFNKYWPADIHLMAKEIVRFHSIIWPILLMALDLPLPKKVFAHGWILMKDGKMSKSKGNVVDPNILIDRYGLDATRYYLMRELPFGSDGVFTPEAFVERTNFDLANDLGNLVNRTISMVNKYFDGELPAYQGPLHELDEEMEAMALETVKSYTESMESLQFSVALSTVWKFISRTNKYIDETTPWVLAKDDSQKDMLGNVMAHLVENIRYAAVLLRPFLTHAPKEIFEQLNINNPQFMEFSSLEQYGVLTESIMVTGQPKPIFPRLDSEAEIAYIKESMQPPATEEEKEEIPSKPQIDIKDFDKVEIKAATIINAEHVKKSDKLLKIQVDLDSEQRQIVSGIAKFYTPDDIIGKKVAVVTNLKPAKLMGQKSEGMILSAEKDGVLTLVSLPSAIPNGAVIK
With B2 as the protein, how does the Km [3] read?
Its Km is 595 µM.

And the kcat/Km [4]?
Its kcat/Km is 0.017 µM⁻¹ s⁻¹.

What about the Km [5] of the same protein?
Its Km is 100 µM.

And the kcat [5]?
The kcat was 10 s⁻¹.

And the kcat/Km [6]?
The kcat/Km was 0.32 µM⁻¹ s⁻¹.

What about the kcat/Km [7] of the same protein?
The kcat/Km was 0.1 µM⁻¹ s⁻¹.

And the Km [8]?
The Km was 1.7 µM.

What about the kcat [8] of the same protein?
The kcat was 0.54 s⁻¹.

B3: Methionine--tRNA ligase (Staphylococcus aureus subsp. aureus MW2), Q8NY00 I57N,V242F (protein)
chain: B2 chain with I57N, W213L, V242F
Which kcat/Km [9] does the source give for B3 here?
The kcat/Km was 0.7 µM⁻¹ s⁻¹.

What about the Km [10] of the same protein?
The Km was 10 µM.

What about the kcat [10] of the same protein?
The kcat was 0.124 s⁻¹.

What about the Km [11] of the same protein?
Its Km is 810 µM.

What about the kcat/Km [12] of the same protein?
The kcat/Km was 0.017 µM⁻¹ s⁻¹.

What about the kcat/Km [13] of the same protein?
The kcat/Km was 0.012 µM⁻¹ s⁻¹.

And the Km [14]?
The Km was 20 µM.

And the kcat [14]?
Its kcat is 14 s⁻¹.

B4: Methionine--tRNA ligase (Staphylococcus aureus subsp. aureus MW2), Q8NY00 V108M (protein)
chain: B2 chain with V108M, W213L
Which results are given for B4?
Km [15]: 650 µM; kcat/Km [16]: 0.23 µM⁻¹ s⁻¹; kcat/Km [17]: 0.023 µM⁻¹ s⁻¹; Km [18]: 3.2 µM; kcat [18]: 0.74 s⁻¹; Km [19]: 140 µM; kcat [19]: 15 s⁻¹; kcat/Km [20]: 0.11 µM⁻¹ s⁻¹
